Data: PMC4424118 (Nature structural & molecular biology, 2015)

What was measured:
DRD5 dopamine receptor = DRD5 dopamine receptor (Homo sapiens, UniProt P21918); assay: TANGO β-arrestin recruitment assay, DRD5; assay type: cell-based; details: PRESTO-TANGO screen and concentration-response (Fig. 4c)
DRD4 dopamine receptor = biological target: T1, DRD4 dopamine receptor (Homo sapiens, UniProt P21917); assay: TANGO β-arrestin recruitment assay, DRD4; assay type: cell-based; details: PRESTO-TANGO screen and concentration-response (Fig. 4b)
T1 sequence (P21917 1-419): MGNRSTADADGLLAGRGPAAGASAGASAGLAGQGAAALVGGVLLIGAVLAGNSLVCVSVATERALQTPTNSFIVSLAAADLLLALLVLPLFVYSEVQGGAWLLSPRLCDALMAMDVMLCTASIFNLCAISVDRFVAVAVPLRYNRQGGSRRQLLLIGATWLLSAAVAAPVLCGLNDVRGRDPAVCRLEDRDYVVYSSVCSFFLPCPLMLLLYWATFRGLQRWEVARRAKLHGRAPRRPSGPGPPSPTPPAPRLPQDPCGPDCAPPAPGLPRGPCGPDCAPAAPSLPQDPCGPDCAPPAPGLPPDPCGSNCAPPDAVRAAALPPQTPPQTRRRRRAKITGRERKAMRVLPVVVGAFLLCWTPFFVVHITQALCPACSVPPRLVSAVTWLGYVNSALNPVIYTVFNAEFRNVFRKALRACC

[1] = system: 133 non-orphan, non-olfactory GPCR targets; assay: PRESTO-TANGO parallel GPCR-ome screening β-arrestin recruitment assay; assay type: cell-based, human; details: of 133 non-orphan
MRGPRX3 = MRGPRX3 (Homo sapiens, UniProt Q96LB0); assay: cAMP; assay type: cell-based; details: Gs assay, HEK293T cells
MRGPRX4 [2] = biological target: T2, MRGPRX4 (Homo sapiens, UniProt Q96LA9); assay: cAMP; assay type: cell-based; details: Gs assay, HEK293T cells
MRGPRX4 [3] = biological target: T2, MRGPRX4; assay: cAMP; assay type: cell-based; details: Gi assay, MRGPRX4-expressing cells
MRGPRX4 orphan GPCR = MRGPRX4 orphan GPCR (Homo sapiens, UniProt Q96LA9); assay: TANGO β-arrestin recruitment assay, MRGPRX4; assay type: cell-based; details: initial NCC-1 screen
MRGPRX1 [4] = biological target: T3, MRGPRX1 (Homo sapiens, UniProt Q96LB2); assay: cAMP; assay type: cell-based; details: Gs assay, HEK293T cells
MRGPRX2 [5] = biological target: T4, MRGPRX2 (Homo sapiens, UniProt Q96LB1); assay: cAMP; assay type: cell-based; details: Gs assay, HEK293T cells
T4 sequence (Q96LB1 1-330): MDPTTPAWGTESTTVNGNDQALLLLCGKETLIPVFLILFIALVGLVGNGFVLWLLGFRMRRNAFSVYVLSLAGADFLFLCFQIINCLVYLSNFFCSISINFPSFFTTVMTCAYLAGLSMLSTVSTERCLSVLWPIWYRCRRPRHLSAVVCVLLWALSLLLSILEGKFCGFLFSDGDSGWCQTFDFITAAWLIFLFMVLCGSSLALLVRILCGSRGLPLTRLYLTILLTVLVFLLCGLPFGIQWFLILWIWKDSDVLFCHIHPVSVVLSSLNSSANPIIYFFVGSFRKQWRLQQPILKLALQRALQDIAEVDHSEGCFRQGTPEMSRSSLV

[6] = system: 91 orphan and poorly annotated GPCRs; assay: TANGO screen of the NCC-1 library; assay type: cell-based, human; details: NCC-1 screen
MRGPRX4 [7] = biological target: T2, MRGPRX4; assay: calcium mobilization assay, stable MRGPRX4 cell line; assay type: cell-based; details: MRGPRX4-expressing stable cells
Outline: (§1)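 Tetracycline-inducible Flp-In T-Rex HEK-T lines carried FLAG-tagged receptor in pcDNA5/FRT/TO and were kept with 15 μg/ml blasticidin and 100 μg/ml hygromycin B. Expression was induced with 1ug/ml tetracycline for 24 h. The calcium assay used 15,000 cells/well and FLIPR Calcium 4 dye (45 min 37°C, 15 min RT), with 16-point 3-fold dilutions at final 10 μM–0.003 nM. Fluorescence was read for 10 s baseline plus 120 s.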

MRGPRX2 [8] = biological target: T4, MRGPRX2; assay: TANGO β-arrestin recruitment assay, MRGPRX2; assay type: cell-based; details: NCC-1 screen, confirmed in concentration-response studies
MRGPRX2 [9] = biological target: T4, MRGPRX2; assay: PI hydrolysis assay, MRGPRX2; assay type: cell-based
Outline: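 HEK-293T cells were transiently transfected with 10 μg receptor DNA per 15 cm dish and seeded the next day on poly-L-lysine in 1% dialyzed FBS. They were labelled 16 h with 1 μCi/well ³H-inositol in inositol-free DMEM. Concentration series were applied in quadruplicate in HBSS/24 mM NaHCO₃/11 mM glucose/15 mM LiCl, pH 7.4, for 1 h at 37°C. Cells were lysed with 50 mM formic acid, and extracts were counted by SPA beads.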

MRGPRX2 [10] = biological target: T4, MRGPRX2; assay: calcium mobilization assay, stable MRGPRX2 cell line; assay type: cell-based; details: MRGPRX2-expressing stable cells
Outline: as §1

[11] = biological target: neuromedin B receptor (NMBR; also known as the BB1 bombesin receptor) (Homo sapiens, UniProt P28336); assay: TANGO β-arrestin recruitment assay, NMBR; assay type: cell-based
[12] = biological target: neuromedin B receptor (NMBR; BB1) (Homo sapiens, UniProt P28336); assay: calcium-release; assay type: cell-based; details: BB1-expressing cells
BB2 bombesin receptor = BB2 bombesin receptor (Homo sapiens, UniProt P30550); assay: calcium mobilization assay, BB2-expressing cells; assay type: cell-based
Outline: (§2)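 Cells were plated at 15,000/well on poly-L-lysine in DMEM with 500 ug/ml G-418 and 1% dialyzed FBS, then held overnight. Loading was with FLIPR Calcium 4 dye in HBSS/2.5 mM probenecid/20 mM HEPES, pH 7.4–7.8, for 45 min at 37°C plus 15 min at RT. Compounds (10 mM DMSO stocks) ran as 16-point 3-fold dilutions, final 10 μM–0.003 nM. Fluorescence was read 10 s before and 120 s after addition.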

[13] = biological target: BB2 bombesin receptor (GRPR) (Homo sapiens, UniProt P30550); assay: TANGO β-arrestin recruitment assay, BB2; assay type: cell-based
BB3 bombesin receptor = biological target: T5, BB3 bombesin receptor (Homo sapiens, UniProt P32247); assay: calcium mobilization assay, BB3-expressing cells; assay type: cell-based
T5 sequence (P32247 1-399): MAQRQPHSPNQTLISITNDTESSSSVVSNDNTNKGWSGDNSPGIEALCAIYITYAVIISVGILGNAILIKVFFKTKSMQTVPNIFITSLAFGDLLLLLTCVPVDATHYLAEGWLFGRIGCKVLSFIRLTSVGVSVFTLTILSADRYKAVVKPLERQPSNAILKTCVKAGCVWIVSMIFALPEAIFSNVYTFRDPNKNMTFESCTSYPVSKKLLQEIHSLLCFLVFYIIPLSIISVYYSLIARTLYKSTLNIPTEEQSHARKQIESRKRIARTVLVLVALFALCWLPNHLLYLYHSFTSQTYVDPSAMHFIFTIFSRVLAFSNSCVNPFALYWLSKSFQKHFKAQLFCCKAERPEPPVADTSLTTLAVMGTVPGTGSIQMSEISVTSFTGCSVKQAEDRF
Outline: as §2

HTR1A serotonin receptor = biological target: T6, HTR1A serotonin receptor (Homo sapiens, UniProt P08908); assay: TANGO assay in antagonist mode, HTR1A; assay type: cell-based; details: 1 μM clozapine
T6 sequence (P08908 1-422): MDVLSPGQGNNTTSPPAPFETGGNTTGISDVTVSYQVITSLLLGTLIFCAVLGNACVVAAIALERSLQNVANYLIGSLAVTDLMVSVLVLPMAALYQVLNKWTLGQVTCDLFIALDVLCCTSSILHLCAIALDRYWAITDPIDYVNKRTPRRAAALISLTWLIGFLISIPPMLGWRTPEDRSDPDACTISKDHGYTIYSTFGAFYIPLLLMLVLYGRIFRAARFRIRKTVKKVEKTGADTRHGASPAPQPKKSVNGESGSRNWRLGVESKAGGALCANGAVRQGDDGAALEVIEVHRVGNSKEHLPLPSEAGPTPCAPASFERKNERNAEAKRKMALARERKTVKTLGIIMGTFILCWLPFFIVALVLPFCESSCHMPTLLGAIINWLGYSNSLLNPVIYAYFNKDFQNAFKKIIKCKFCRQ

HTR1D serotonin receptor = HTR1D serotonin receptor (Homo sapiens, UniProt P28221); assay: TANGO assay in antagonist mode, HTR1D; assay type: cell-based; details: 1 μM clozapine
MRGPRX1 [14] = biological target: T3, MRGPRX1; assay: calcium mobilization assay, stable MRGPRX1 cell line; assay type: cell-based; details: MRGPRX1-expressing stable cells
Outline: as §1

T2 sequence (Q96LA9 whole entry): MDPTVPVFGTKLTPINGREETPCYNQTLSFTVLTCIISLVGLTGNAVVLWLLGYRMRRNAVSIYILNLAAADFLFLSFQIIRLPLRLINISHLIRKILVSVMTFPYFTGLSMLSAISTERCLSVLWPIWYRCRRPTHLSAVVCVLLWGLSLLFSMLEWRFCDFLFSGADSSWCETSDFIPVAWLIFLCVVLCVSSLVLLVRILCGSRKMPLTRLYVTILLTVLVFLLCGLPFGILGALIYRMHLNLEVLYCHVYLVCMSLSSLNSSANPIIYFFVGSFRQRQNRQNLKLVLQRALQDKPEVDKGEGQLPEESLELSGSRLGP
T3 sequence (Q96LB2 whole entry): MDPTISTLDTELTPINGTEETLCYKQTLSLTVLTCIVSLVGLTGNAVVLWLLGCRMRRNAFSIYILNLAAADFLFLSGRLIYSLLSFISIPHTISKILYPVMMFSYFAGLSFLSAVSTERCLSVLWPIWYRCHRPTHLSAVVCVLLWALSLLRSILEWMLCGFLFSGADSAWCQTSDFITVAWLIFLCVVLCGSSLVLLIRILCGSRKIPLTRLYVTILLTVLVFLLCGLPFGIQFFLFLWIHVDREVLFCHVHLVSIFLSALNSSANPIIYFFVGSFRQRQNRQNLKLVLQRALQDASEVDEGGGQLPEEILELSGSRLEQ
Chain of MRGPRX4 orphan GPCR (Q96LA9 whole entry): as the sequence (Q96LA9 whole entry) above
Chain of HTR1D serotonin receptor (P28221 whole entry): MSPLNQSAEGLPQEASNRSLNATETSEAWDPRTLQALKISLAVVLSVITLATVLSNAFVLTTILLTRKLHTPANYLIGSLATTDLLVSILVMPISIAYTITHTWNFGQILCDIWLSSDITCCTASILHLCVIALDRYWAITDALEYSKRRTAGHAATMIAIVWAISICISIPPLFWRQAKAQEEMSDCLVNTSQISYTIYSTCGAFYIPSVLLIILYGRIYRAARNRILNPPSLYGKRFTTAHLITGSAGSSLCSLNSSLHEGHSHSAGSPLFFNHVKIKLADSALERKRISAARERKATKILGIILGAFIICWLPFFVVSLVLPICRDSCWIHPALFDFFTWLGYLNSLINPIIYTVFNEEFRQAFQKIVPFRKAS
Chain of BB2 bombesin receptor (GRPR) (P30550 whole entry): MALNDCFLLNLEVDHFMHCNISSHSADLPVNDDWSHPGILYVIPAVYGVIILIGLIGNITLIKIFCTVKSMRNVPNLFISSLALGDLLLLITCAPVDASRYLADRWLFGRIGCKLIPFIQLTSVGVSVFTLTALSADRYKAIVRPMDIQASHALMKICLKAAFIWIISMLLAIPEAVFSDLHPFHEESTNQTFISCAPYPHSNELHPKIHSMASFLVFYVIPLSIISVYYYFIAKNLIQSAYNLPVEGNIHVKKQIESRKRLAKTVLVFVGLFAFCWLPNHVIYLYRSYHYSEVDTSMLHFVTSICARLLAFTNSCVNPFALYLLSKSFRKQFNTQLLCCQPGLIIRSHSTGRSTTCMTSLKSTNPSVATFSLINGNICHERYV
Chain of BB2 bombesin receptor (P30550 whole entry): as above
Chain of MRGPRX3 (Q96LB0 whole entry): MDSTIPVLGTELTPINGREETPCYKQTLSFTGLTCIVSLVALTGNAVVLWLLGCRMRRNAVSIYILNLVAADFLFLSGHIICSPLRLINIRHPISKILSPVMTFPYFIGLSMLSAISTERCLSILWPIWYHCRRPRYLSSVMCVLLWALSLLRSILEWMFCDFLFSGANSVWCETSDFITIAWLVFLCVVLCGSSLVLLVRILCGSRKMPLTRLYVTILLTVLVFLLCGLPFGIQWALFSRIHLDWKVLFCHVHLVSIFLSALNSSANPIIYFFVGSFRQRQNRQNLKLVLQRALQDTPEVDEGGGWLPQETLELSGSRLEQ
Chain of neuromedin B receptor (NMBR; BB1) (P28336 whole entry): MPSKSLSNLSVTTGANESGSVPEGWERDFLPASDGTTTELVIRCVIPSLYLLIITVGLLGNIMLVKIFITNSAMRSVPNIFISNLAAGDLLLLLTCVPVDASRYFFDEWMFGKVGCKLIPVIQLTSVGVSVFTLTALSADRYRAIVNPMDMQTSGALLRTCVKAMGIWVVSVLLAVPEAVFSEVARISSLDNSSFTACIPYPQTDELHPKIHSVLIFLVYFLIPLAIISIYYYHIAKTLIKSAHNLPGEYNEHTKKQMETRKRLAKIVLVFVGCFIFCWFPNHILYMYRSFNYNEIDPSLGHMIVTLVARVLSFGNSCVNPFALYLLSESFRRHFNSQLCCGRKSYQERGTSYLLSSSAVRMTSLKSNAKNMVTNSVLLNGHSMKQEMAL
Chain of UniProt P28336 (P28336 whole entry): as above
Chain of DRD5 dopamine receptor (P21918 whole entry): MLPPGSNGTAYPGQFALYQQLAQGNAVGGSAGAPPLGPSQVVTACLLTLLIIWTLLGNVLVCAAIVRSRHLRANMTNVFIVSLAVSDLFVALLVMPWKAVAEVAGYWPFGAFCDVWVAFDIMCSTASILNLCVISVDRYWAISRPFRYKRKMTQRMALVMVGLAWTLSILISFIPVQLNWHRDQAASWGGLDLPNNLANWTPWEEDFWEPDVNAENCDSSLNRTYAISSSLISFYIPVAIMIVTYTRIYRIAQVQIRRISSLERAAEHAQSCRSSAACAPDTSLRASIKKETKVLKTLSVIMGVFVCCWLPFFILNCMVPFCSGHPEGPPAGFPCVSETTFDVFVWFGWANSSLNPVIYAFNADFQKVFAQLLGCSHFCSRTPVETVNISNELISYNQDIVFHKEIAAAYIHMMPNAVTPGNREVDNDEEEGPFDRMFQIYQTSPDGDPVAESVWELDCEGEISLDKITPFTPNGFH

Q: What does the source list for `CCN(CC)C(=O)[C@@H]1C=C2c3cccc4[nH]cc(c34)C[C@H]2N(C)C1` [LSD, lysergic acid diethylamide]?
A: activity at the D5 dopamine receptor (DRD5 dopamine receptor): displayed activity; activity at the D4 dopamine receptor (DRD4 dopamine receptor): displayed activity; number of tested targets with activity [1]: 15

Q: Which “activity when cAMP was measured at MRGPRX3” value (MRGPRX3) does the source give for `CC(C)[C@H]1CC[C@H](C(=O)N[C@H](Cc2ccccc2)C(=O)O)CC1` [Nateglinide, nateglinide] here?
A: inactive

Q: What about the “activity when cAMP was measured at MRGPRX4” value (MRGPRX4 [2]) of the same compound?
A: exceedingly modest activity at high concentrations

Q: And the “inhibition of the cAMP response to isoproterenol” value (MRGPRX4 [3])?
A: inability

Q: What about the “increase in luminescence over basal levels” value (MRGPRX4 orphan GPCR) of the same compound?
A: 45 fold

Q: What about the “activity when cAMP was measured at MRGPRX1” value (MRGPRX1 [4]) of the same compound?
A: inactive

Q: What about the “activity when cAMP was measured at MRGPRX2” value (MRGPRX2 [5]) of the same compound?
A: inactive

Q: What about the “selectivity among the 91 targets tested” value [6] of the same compound?
A: apparently selective

Q: What about the calcium mobilization response (MRGPRX4 [7]) of the same compound?
A: concentration-dependent responses

Q: Which “activity in the TANGO assay at MRGPRX2” value (MRGPRX2 [8]) does the source give for `CN1CC[C@]2(c3cccc(O)c3)Cc3nc4ccccc4cc3C[C@H]2C1` [SB 205,607] here?
A: most active compounds

Q: What about the “concentration-dependent activity at MRGPRX2 by PI hydrolysis” value (MRGPRX2 [9]) of the same compound?
A: confirmed

Q: What about the calcium mobilization response (MRGPRX2 [10]) of the same compound?
A: concentration-dependent responses

Q: What does the source list for `CC(C)(C)NC(=O)[C@@H]1C[C@@H]2CCCC[C@@H]2CN1C[C@@H](O)[C@H](Cc1ccccc1)NC(=O)[C@H](CC(N)=O)NC(=O)c1ccc2ccccc2n1` [Saquinavir, saquinavir]?
A: response of BB1 in the TANGO assay [11]: insensitive; calcium mobilization response [12]: did not stimulate a response; calcium mobilization response (BB2 bombesin receptor): did not stimulate a response; response of BB2 in the TANGO assay [13]: insensitive; calcium mobilization response (BB3 bombesin receptor): did stimulate a response

Q: `CN1CCN(C2=Nc3cc(Cl)ccc3Nc3ccccc32)CC1` [clozapine] was tested. Which “effect of pre-exposure on responses to the agonist LSD” value (HTR1A serotonin receptor) did it give?
A: little or no effect

Q: What about the “effect of pre-exposure on responses to the agonist LSD” value (HTR1D serotonin receptor) of the same compound?
A: little or no effect

Q: Which calcium mobilization response (MRGPRX1 [14]) does the source give for BAM8-22 here?
A: concentration-dependent responses
